This is a sample that favours compounds with a hit; in the whole collection about 5.1% have one here.
NF-kB neuron act = activators of NF-kB expression in neurons, primary screen, cell-based, HTS. human neuronal cells, NF-kB reporter expression; active compounds read high. fold change at 12.5 µM. hit rate 1.6% among 190,000; in the data active = fold change above about 3.3
STAT3 inh-1 = IL-6 driven STAT3 reporter inhibitors, primary screen, U3A cells, luciferase, luminescence, MLSCN library; IL-6 STAT3-luciferase reporter; host cell line lacks STAT1; inhibition, % at 5.5 µM; hit rate 0.89% among 190,000;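 active = inhibition above the mean inhibition across all screened compounds plus 3 SD, cut at about 44% in these data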;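 note: 0% = DMSO only wells and 100% = 100 µM nifuroxazide control wells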
APP 5'UTR act = activators of APP 5'UTR luciferase reporter, primary screen, SH-SY5Y cells. SH-SY5Y APP 5'UTR luciferase reporter, luminescence; zero percent = DMSO vehicle wells. activation, % at 2 µM. AID 1276, 2008. hit rate 1% among 190,000;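 active = activation above a set limit, based on mean plus 3 SD of controls, cut at about 140% in these data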
STAT1 inh = STAT1 signaling inhibitors, primary screen, cell-based, HTS, luciferase reporter | hit rate 0.35% among 200,000 | inhibition, % at 5.5 µM | AID 920, 2007 | NIH 3T3 STAT1-luciferase reporter, IFN-gamma, luminescence;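 active = inhibition above a set limit, the mean inhibition across all tested compounds plus 3 SD, cut at about 34% in these data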;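 note: 0% = IFN-gamma with DMSO and 100% = IFN-gamma with 300 µM nifuroxazide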
STAT3 activator = IL-6 driven STAT3 reporter potentiators, primary screen, U3A cells, luciferase, luminescence, MLSCN library; IL-6 STAT3-luciferase reporter; 100% = signal with IL-6 EC80 alone; activation (% of control), % at 5.6 µM; hit rate 0.91% among 190,000; AID 871, 2007;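 active = activation above the screen-wide mean of compound activation plus 3 SD, cut at about 130% in these data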;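 note: 0% = background luminescence of wells with medium and substrate only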
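System – human U3A cells carrying STAT3-luciferase construct · Probe or stimulus – Interleukin-6, 33 ng/mL · Schedule – compound 1 h, then IL-6 6 h at 37 °C · Signal – luminescence from STAT3-driven luciferase reporter · Evaluation – percent of IL-6-only median luminescence · Benchmarks – IL-6-only high control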
STAT1 act = STAT1 signaling activators, primary screen, cell-based, HTS, luciferase reporter; NIH 3T3 STAT1-luciferase reporter, IFN-gamma, luminescence; 100% = IFN-gamma alone, no compound; activation (% of control), % at 5.5 µM; hit rate 2.6% among 200,000; AID 932, 2007;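 active = activation above the screen-wide mean activation plus 3 SD, cut at about 130% in these data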;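 note: raw ratio to IFN-gamma control signal so 100% means no change and 0% no light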
STAT3 inh-2 = STAT3 reporter inhibitors, retest of hits, confirmation, U3A cells, luciferase, luminescence. shares compounds with STAT3 inh-1. IL-6 STAT3 luciferase reporter; cell line lacks STAT1. inhibition, % at 5.7 µM. hit rate 45% among 1,200;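 active = inhibition above the hit cutoff computed for the primary STAT3 screen, cut at about 44% in these data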;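 note: 0% = IL-6 plus DMSO and 100% = IL-6 plus nifuroxazide control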
NFkB inh 2 = NF-kB reporter inhibitors in human cells, confirmation, counter-screen for STAT3 inhibitor project, cell-based, HEK293T, luciferase, TNF-alpha stimulus; shares compounds with STAT3 inh-1; TNF-alpha induced; inhibition, % at 5.7 µM; hit rate 36% among 1,200; AID 1308, 2008;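 active = inhibition above the mean of solvent-only control wells plus 3 SD, cutoff set per campaign, cut at about 13% in these data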;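 note: 0% = TNF-alpha with DMSO and 100% = TNF-alpha with MG high control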
STAT1 inh STAT3c = STAT1 reporter inhibitors, IFN-gamma induced, confirmation, counter-screen for STAT3 inhibitor project, cell-based, NIH 3T3, luciferase luminescence | shares compounds with STAT3 inh-1 | NIH 3T3 STAT1-luciferase reporter | inhibition, % at 5.7 µM | hit rate 27% among 1,200;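 active = inhibition above the mean plus 3 SD of solvent-only control wells, limit set per screening run, cut at about 16% in these data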;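 note: 0% = DMSO with IFN-gamma and 100% = nifuroxazide control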
The depositor's hits bear a star; nt = no result given.

SMILES | NF-kB neuron act | STAT3 inh-1 | APP 5'UTR act | STAT1 inh | STAT3 activator | STAT1 act | others
CC1CCCN(C(=O)c2ccc(S(=O)(=O)N3CCC(c4nc5ccccc5s4)CC3)cc2)C1 (centres undefined) | nt | 52.7* | -0.1 | -3.6 | 57.1 | 106.5 | STAT3 inh-2=50.3*;NFkB inh 2=14.3*;STAT1 inh STAT3c=18.0*
O=C(Nc1cccnc1Cl)c1ccc2c(Cl)c3c(nc2c1)CCC3 | 5.93* | 56.3* | 242.3* | -36.9 | 54.4 | 135.3* | STAT3 inh-2=11.8;NFkB inh 2=-38.7;STAT1 inh STAT3c=-95.8
COC(=O)c1sccc1N/N=C/c1cccc(OC)c1O | 3.6* | 60.3* | 180.0* | -4.2 | 49.4 | 103.7 | STAT3 inh-2=19.4;NFkB inh 2=-9.5;STAT1 inh STAT3c=-3.3
O=C(CSc1c2c(nc3cc(Cl)ccc13)CCCC2)NCc1ccco1 | 1.38 | -4.1 | 7.6 | 3.4 | 104.7 | 96.9
Cc1cccc(N(C(=O)CNC(=O)c2cccs2)C(C(=O)NC2CCCC2)c2cccnc2)c1 (centres undefined) | 0.99 | 8.8 | -1.9 | -4.0 | 98.3 | 103.6
CCCCCc1ccc(OCCCC[n+]2cccc(C)c2)c(CCCCC)c1 | 1.11 | 58.0* | -14.2 | 27.4 | 54.3 | 73.6 | STAT3 inh-2=48.4*;NFkB inh 2=-1.4;STAT1 inh STAT3c=26.3*
Cc1cc(NC(=O)CCSc2ccc(Cl)cc2)no1 | 1.07 | 11.3 | -3.9 | -11.3 | 96.9 | 109.0
O=C(NCc1ccccc1)C1=C[C@H](c2ccc(C(F)(F)F)cc2)C[C@H](OCc2ccc(CO)cc2)O1 | 1.19 | nt | -22.0 | -0.9 | nt | 102.3
CCOC(=O)C1CCN(C(c2cccnc2)c2c(NC(=O)c3ccco3)sc(C)c2C)CC1 (centres undefined) | 0.92 | 50.0* | 9.3 | 6.3 | 57.5 | 94.2 | STAT3 inh-2=63.5*;NFkB inh 2=14.3*;STAT1 inh STAT3c=-2.2
CCOc1ccc(/C=N/Nc2ccccn2)cc1 | 8.21* | 49.5* | 182.1* | -8.3 | 61.2 | 106.6 | STAT3 inh-2=6.8;NFkB inh 2=-27.6;STAT1 inh STAT3c=-112.4
CCN(C(=O)COC(=O)c1ccc(N2C(=O)c3ccccc3C2=O)cc1)C1CCS(=O)(=O)C1 (centres undefined) | 1.24 | 14.4 | -1.9 | -11.9 | 92.1 | 109.7
Cc1scc(C(=O)N/N=C/c2ccc(OC(C)C)cc2)c1C | 0.62 | -1.6 | 28.1 | -6.9 | 106.7 | 106.3
O=C(N/N=C\c1ccc(F)cc1)c1ccc(F)cc1 | 1.83 | -4.7 | 14.7 | -50.7 | 116.3 | 145.4*
Cc1ccc(/C=N/NC(=O)c2nn(C)cc2Cl)cc1 | 2.13 | 10.2 | 42.5 | -32.7 | 94.4 | 128.9*
Cc1ccc(-c2cc3c(N=O)c4ccccc4c-3n[nH]2)cc1 | 0.63 | 117.3* | 5.9 | 33.1 | 8.6 | 69.0 | STAT3 inh-2=98.2*;NFkB inh 2=79.7*;STAT1 inh STAT3c=2.4
O=C(CC1CCCC1)Nc1nc2ccccc2[nH]1 | 2.33 | -6.4 | 91.3 | -48.0 | 109.2 | 144.0*
CC(C)c1onc(C(=O)Nc2cccc(O)c2)c1[N+](=O)[O-] | 1.72 | 2.5 | 21.4 | -4.0 | 99.8 | 102.1
C=CCNC(=O)c1cc(C(=O)C(C)c2ncc(C(F)(F)F)cc2Cl)c[nH]1 (centres undefined) | 0.99 | 9.9 | 3.5 | -5.3 | 94.7 | 103.8
CC1(C)C(=O)OC(c2ccccc2)C2(CCCC2)C1=O (centres undefined) | 1.12 | -0.4 | -9.2 | 1.3 | 100.3 | 96.7
Cc1cc2ncc(-c3ncc(C(F)(F)F)cc3Cl)cn2n1 | 0.91 | 64.5* | 138.2* | 28.0 | 51.2 | 74.8 | STAT3 inh-2=41.6;NFkB inh 2=5.4;STAT1 inh STAT3c=-38.8
Cc1nc(-c2coc3cc(O)c(C)cc3c2=O)cs1 | 2.85 | 52.7* | 142.0* | 10.7 | 58.3 | 90.1 | STAT3 inh-2=27.7;NFkB inh 2=-0.2;STAT1 inh STAT3c=-79.9
CNc1nc2cc([N+](=O)[O-])c([N+](=O)[O-])cc2nc1NC | 0.77 | 71.6* | 18.3 | 19.8 | 38.5 | 82.0 | STAT3 inh-2=64.8*;NFkB inh 2=28.4*;STAT1 inh STAT3c=20.4*
CCOC(=O)c1cnc2ccc(C)cc2c1Sc1ccccc1C(=O)OC | 1.39 | -4.3 | -1.1 | 9.7 | 110.4 | 91.3
CC(C)c1cc(C(N)=O)c(NC(=O)c2cccc(COc3ccc(Cl)cc3)c2)s1 | 3.01 | 62.6* | 80.2 | 34.4* | 48.2 | 68.3 | STAT3 inh-2=32.3;NFkB inh 2=7.7;STAT1 inh STAT3c=11.3
O=S(=O)(NCc1ccc2c(c1)OCO2)c1cccc2cccnc12 | 1.06 | 0.9 | -11.2 | -1.5 | 103.3 | 101.4
SMILES | NF-kB neuron act | STAT3 inh-1 | APP 5'UTR act | STAT1 inh | STAT3 activator | STAT1 act | others
CSc1ccccc1C(=O)NCc1ccccc1C | 1.17 | 1.5 | -7.0 | 3.8 | 98.6 | 96.6
O=C(COC(=O)Cn1cnc2ccccc21)Nc1ccc2c(c1)OCCO2 | 0.97 | 8.3 | 2.5 | -4.7 | 97.5 | 104.3
CCC(O)C1CCN(C(=O)c2cc(COc3ccc4ncccc4c3)on2)CC1 (centres undefined) | 0.82 | 84.2* | -4.0 | 33.1 | 32.4 | 68.4 | STAT3 inh-2=84.2*;NFkB inh 2=29.2*;STAT1 inh STAT3c=27.4*
Cc1ccccc1-n1cnc2cc(NCc3cccs3)ccc21 | 1.38 | -6.0 | 12.3 | -3.4 | 107.7 | 103.0
CCCCC1CCC(c2nc(-c3ccccn3)no2)CC1 (centres undefined) | 2.38 | 71.6* | 91.9 | -2.6 | 44.7 | 102.4 | STAT3 inh-2=21.8;NFkB inh 2=-39.0;STAT1 inh STAT3c=-85.0
N/C(=N\OC(=O)COc1ccc(Br)cc1Cl)c1ccccn1 | 5.59* | 57.1* | 193.0* | -27.7 | 51.4 | 124.6 | STAT3 inh-2=-16.2;NFkB inh 2=-45.8;STAT1 inh STAT3c=-144.8
COc1cc(CSc2nnnn2-c2ccc(C)cc2)cc(OC)c1OC | 0.71 | 68.7* | 7.4 | 22.0 | 45.8 | 78.5 | STAT3 inh-2=70.3*;NFkB inh 2=26.4*;STAT1 inh STAT3c=21.6*
CN1C(=O)[C@@H]2[C@@H]3C[C@@H]([C@H]4ON=C(c5ccc(Cl)cc5Cl)[C@@H]34)[C@@H]2C1=O | 1.05 | 5.1 | 6.0 | -2.6 | 95.1 | 102.3
Cc1[nH]c2ccccc2c1C(=O)CSC(=S)N1CCCCC1 | 1.95 | -6.8 | 52.6 | -48.5 | 109.2 | 143.8*
COc1cccc(CN(CC2CCCO2)C(=O)c2cc3ccccc3oc2=O)c1 (centres undefined) | 1.4 | 14.5 | 18.8 | -12.3 | 93.3 | 109.4
Cc1ccc(C)c(C(=O)COC(=O)c2cccc(N3C(=O)c4c(C)nc5ccccc5c4C3=O)c2)c1 | 0.42 | 49.5* | 141.2* | -10.6 | 60.1 | 109.5 | STAT3 inh-2=45.3*;NFkB inh 2=29.3*;STAT1 inh STAT3c=43.8*
O=c1c2ccccc2cnn1-c1ccc(Cl)nn1 | 1.45 | 16.5 | 7.9 | -13.8 | 88.2 | 111.3
CC(Oc1cc(F)ccc1[N+](=O)[O-])C(=O)N(C)CC(=O)Nc1ccccc1C(F)(F)F (centres undefined) | 1.15 | -2.8 | 3.6 | -2.8 | 109.3 | 102.3
O=C(Nc1ccc(S(=O)(=O)Nc2ccccc2)cc1)c1ccc(CN2CCOCC2)cc1 | 0.75 | 83.9* | 8.0 | 21.3 | 30.9 | 78.5 | STAT3 inh-2=77.5*;NFkB inh 2=27.5*;STAT1 inh STAT3c=4.5
Cc1ccc[n+](CC2OCc3ccccc3CO2)c1 | 1.44 | 6.7 | -2.4 | -4.7 | 98.8 | 103.0
COC(=O)c1sccc1NC(=O)c1c(C)noc1C | 1.11 | 5.1 | -11.8 | -8.8 | 98.5 | 108.1
COc1ccc(-c2nnc(SCC(=O)N/N=C/c3ccccc3C(=O)O)n2-c2ccccc2)cc1 | 0.9 | 7.5 | -4.2 | -6.0 | 100.8 | 105.9
CN1C(=O)c2ccc(NC(=O)CCS(=O)(=O)c3ccccc3)cc2C1=O | 1.15 | -1.6 | 39.0 | -10.4 | 107.2 | 107.5
